How the values were obtained:
[1] = molecular target: T1, Beta-lactamase SHV-1 (Klebsiella pneumoniae) (UniProt P0AD64); experiment: Inhibition of Klebsiella pneumoniae KP1082 SHV-1 assessed as imipenem MIC at 4 ug/ml by broth microdilution method
T1 sequence (whole entry): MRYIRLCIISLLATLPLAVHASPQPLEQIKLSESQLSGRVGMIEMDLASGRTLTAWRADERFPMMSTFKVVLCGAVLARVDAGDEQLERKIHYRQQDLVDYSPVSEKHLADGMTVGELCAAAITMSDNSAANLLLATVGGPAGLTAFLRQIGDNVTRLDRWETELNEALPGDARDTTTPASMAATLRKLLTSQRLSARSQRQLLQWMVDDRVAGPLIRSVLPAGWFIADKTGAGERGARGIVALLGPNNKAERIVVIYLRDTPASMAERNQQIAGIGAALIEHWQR

[2] = system: Klebsiella aerogenes; experiment: Inhibition of Enterobacter aerogenes EA1028 OXA-30 assessed as cefepime MIC at 4 ug/ml by broth microdilution method
How it was run: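 CLSI broth microdilution (M07-A9) against clinical strains expressing serine β-lactamases.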

[3] = Half life in rat at 100 mg/kg, iv administered as 0.5 hrs infusion by HPLC-MS method; type: ADME, organism-based; conditions: in vivo
[4] = molecular target: Beta lactamase TEM-1 (Klebsiella pneumoniae) (UniProt Q7B899); experiment: Inhibition of Klebsiella pneumoniae KP1087 TEM-1 assessed as biapenem MIC at 4 ug/ml by broth microdilution method
Sequence of Beta lactamase TEM-1 (Klebsiella pneumoniae) (Q7B899 as listed by the source): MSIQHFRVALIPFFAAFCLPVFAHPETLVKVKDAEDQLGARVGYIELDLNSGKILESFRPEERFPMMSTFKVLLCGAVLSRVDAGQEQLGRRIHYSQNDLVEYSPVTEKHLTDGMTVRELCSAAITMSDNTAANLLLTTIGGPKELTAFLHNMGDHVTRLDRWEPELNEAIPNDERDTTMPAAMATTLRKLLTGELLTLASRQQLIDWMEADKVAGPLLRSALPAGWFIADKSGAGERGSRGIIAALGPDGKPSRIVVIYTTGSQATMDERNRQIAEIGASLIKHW
How it was run: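 Carbapenem MIC by CLSI broth microdilution (M07-A9), carbapenem titrated with inhibitor held at fixed 4 μg/mL, against clinical serine-carbapenemase-producing strain KP1087 (KPC-2, CTX-M-15, SHV-11, TEM-1; double porin mutant).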

[5] = molecular target: Carbapenem-hydrolyzing beta-lactamase KPC (Klebsiella pneumoniae) (UniProt Q9F663); experiment: Inhibition of Klebsiella pneumoniae KP1084 KPC-3 assessed as biapenem MIC at 4 ug/ml by broth microdilution method
Sequence of Carbapenem-hydrolyzing beta-lactamase KPC (Klebsiella pneumoniae) (Q9F663 whole entry): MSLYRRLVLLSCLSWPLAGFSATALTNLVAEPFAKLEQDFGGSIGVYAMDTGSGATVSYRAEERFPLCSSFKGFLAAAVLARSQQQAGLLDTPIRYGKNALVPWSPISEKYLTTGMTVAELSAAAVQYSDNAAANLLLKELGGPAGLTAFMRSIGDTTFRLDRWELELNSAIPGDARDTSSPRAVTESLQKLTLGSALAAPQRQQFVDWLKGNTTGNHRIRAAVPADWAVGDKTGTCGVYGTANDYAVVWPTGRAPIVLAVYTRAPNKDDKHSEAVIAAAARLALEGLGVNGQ

[6] = molecular target: Beta-lactamase (Klebsiella pneumoniae) (UniProt Q93LQ9); experiment: Inhibition of Klebsiella pneumoniae KP1084 KPC-3 assessed as meropenem MIC at 4 ug/ml by broth microdilution method
Sequence of Beta-lactamase (Klebsiella pneumoniae) (Q93LQ9 as listed by the source): as the sequence (Q9F663 whole entry) above
How it was run: (§1)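 CLSI broth microdilution (M07-A9, 2012) MIC of the carbapenem against clinical serine carbapenemase-producing strain, tested alone and with the inhibitor held at a fixed 4 μg/mL.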

[7] = molecular target: T2, Class A carbapenemase (Enterobacter cloacae) (UniProt A7WP95); experiment: Inhibition of Enterobacter cloacae ECL1058 KPC-3 assessed as ertapenem MIC at 4 ug/ml by broth microdilution method
T2 sequence (whole entry): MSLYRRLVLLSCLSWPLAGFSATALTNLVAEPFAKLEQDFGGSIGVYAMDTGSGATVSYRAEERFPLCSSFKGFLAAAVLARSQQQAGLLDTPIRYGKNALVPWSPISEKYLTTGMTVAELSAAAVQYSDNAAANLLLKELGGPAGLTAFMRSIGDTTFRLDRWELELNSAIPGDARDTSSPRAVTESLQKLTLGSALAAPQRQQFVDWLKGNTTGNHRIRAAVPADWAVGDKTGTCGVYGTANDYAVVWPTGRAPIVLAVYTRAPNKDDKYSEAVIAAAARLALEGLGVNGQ

[8] = Volume of distribution at steady state in human at 1 g administered as 3 hrs of infusion; type: ADME, organism-based; conditions: in vivo, iv, read-out: Vdss
How it was run: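 Healthy volunteers received 3 h infusions. Plasma concentrations were fit to a noncompartmental model to derive steady-state volume of distribution at the 1 g dose.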

[9] = molecular target: Beta-lactamase TEM (Enterobacter cloacae) (UniProt Q6W9J1); experiment: Inhibition of Enterobacter cloacae ECL1058 TEM-1 assessed as imipenem MIC at 4 ug/ml by broth microdilution method
Sequence of Beta-lactamase TEM (Enterobacter cloacae) (Q6W9J1 as listed by the source): as the sequence (Q7B899 as listed by the source) above

[10] = molecular target: Beta lactamase TEM-1 (Klebsiella pneumoniae) (UniProt Q7B899); experiment: Inhibition of Klebsiella pneumoniae KP1004 TEM-1 assessed as biapenem MIC at 4 ug/ml by broth microdilution method; how it was run: as §1

O=C(O)C[C@@H]1CC[C@H](NC(=O)Cc2cccs2)B(O)O1 [VABORBACTAM]
MIC [1]: 0.13 µg/mL
MIC [2]: 0.5 µg/mL
half-life [3]: 25.2 min
MIC [4]: 0.25 µg/mL
MIC [5]: 0.25 µg/mL
MIC [6]: 0.5 µg/mL
MIC [7]: 0.25 µg/mL
Vd [8]: 21 L
MIC [9]: 0.25 µg/mL
MIC [10]: < 0.06 µg/mL
